Results as given in ChEMBL document CHEMBL1132197, “Stereospecific synthesis, structure-activity relationship, and oral bioavailability of tetrahydropyrimidin-2-one HIV protease inhibitors” (J Med Chem, 1999).

What was measured:
[1] = tested on: MT2; assay: Antiviral activity by measuring its effect on the accumulation of viral RNA transcripts on infection of MT-2 cells with HIV-1 RF.; format: functional; settings: Homo sapiens
Outline: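 Viral RNA transcript accumulation read 3 days after HIV-1 RF infection of MT-2 cells. IC90 is the concentration cutting viral RNA by 90% versus an untreated infected culture. TC50 came from MTT dye reduction in uninfected MT-2 cultures grown 3 days with compound.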

[2] = biological target: Human immunodeficiency virus type 1 protease (Human immunodeficiency virus 1, UniProt Q72874); assay: Inhibition constant of HIV protease inhibitors
Outline: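 HIV protease (HIVPR) inhibition constant was determined by monitoring cleavage of a fluorescent peptide substrate, with products separated and quantified by HPLC.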

[3] = The maximum plasma concentration (Cmax) is the observed peak plasma concentration after an oral dose on rat; format: ADME, organism-based; set-up: route oral
Outline: (§1)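 Rats dosed orally in groups at 10 mg/kg, in a formulation of propylene glycol, poly(ethylene glycol) 400 and water. Cmax is the observed peak plasma concentration after the oral dose.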

[4] = The maximum plasma concentration (Cmax) is the observed peak plasma concentration after an oral dose on dog.; format: ADME, organism-based, Canis lupus familiaris; set-up: route oral
[5] = The maximum plasma concentration (Cmax) is the observed peak plasma concentration after an oral dose on rat.; format: ADME, organism-based; set-up: route oral; outline: as §1

SMILES | IC90 [1] [nM] | Ki [2] [nM] | Cmax [3] [nM] | Cmax [4] [nM] | Cmax [5] [nM]
CC(=O)c1cccc(CN2C(=O)N(Cc3cccc(C(C)=O)c3)[C@H](Cc3ccccc3)[C@H](O)[C@H]2CCc2ccccc2)c1 | 49 | 0.91 | 180 | – | –
Nc1cccc(CN2C(=O)N(Cc3cccc(N)c3)[C@H](Cc3ccccc3)[C@H](O)[C@H]2CCc2ccccc2)c1 | 365 | – | 1000 | – | –
O=C1N(Cc2ccc3[nH]ncc3c2)[C@H](CCc2ccccc2)[C@@H](O)[C@@H](Cc2ccccc2)N1Cc1ccc2[nH]ncc2c1 | – | 0.02 | – | 250 | –
O=C1N(Cc2cccc(O)c2)[C@H]([C@@H](F)Cc2ccccc2)[C@@H](O)[C@@H](Cc2ccccc2)N1Cc1cccc(O)c1 | 2100 | 12 | – | – | 250
O=C1N(Cc2cccc(-c3cc[nH]n3)c2)[C@H](CCc2ccccc2)[C@@H](O)[C@@H](Cc2ccccc2)N1Cc1cccc(-c2cc[nH]n2)c1 | 22 | 0.1 | 160 | – | –
O=C1N(Cc2cccc(CO)c2)[C@H](CCc2ccccc2)[C@@H](O)[C@@H](Cc2ccccc2)N1Cc1cccc(CO)c1 | 109 | – | 240 | – | –
